Source: PubChem BioAssay (Sanford-Burnham Center for Chemical Genomics)
Sampled rows, rich in hits. Any-hit rate of the full collection: about 2.3%.
Rpn11 block – Rpn11 (human) deubiquitinase inhibition. inhibition, % at 20 µM. AID 588493. O00487. human 26S proteasome, Ub4-pepOG fluorescence polarization; 20S core pre-blocked with epoxomicin. 0.59% of 360,000 active;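 active means inhibition at 20 µM, scaled to each plate's controls, above about 33%, limit read from the data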
Scp1 inh – inhibitors of human Scp-1 phosphatase; 0.88% of 340,000 active; inhibition, % at 20 µM; Recombinant Scp1, phosphopeptide, malachite green phosphate absorbance;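 active means inhibition above about 50% at 20 µM, limit read from the data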;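 further: plate controls were DMSO wells with enzyme for no effect and wells lacking enzyme for full effect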
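Test system – truncated SCP-1 phosphatase (76-261aa) · Reagent – Phosphorylated 17-residue peptide substrate · Incubation – 45 min room-temperature reaction, 5 min colour, 30 min stabiliser · Detection – colorimetric phosphate reagent with accelerator and stabiliser, absorbance at 630 nm · Measure – % inhibition at 20 µM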
LMPTP inh – blocks human LMPTP phosphatase. inhibition, % at 20 µM. 0.22% of 360,000 active. recombinant LMPTP-A, OMFP fluorogenic substrate, fluorescence intensity;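 active means compounds that cut the enzyme signal by at least half of the control window in the single-dose screen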;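 further: plate controls were DMSO wells with enzyme plus substrate for no effect and substrate without enzyme for full effect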
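Assay system: LMPTP-A, protein tyrosine phosphatase of low molecular weight / Medium: pH 6.0 Bis-Tris buffer with DTT and Triton X-100 / Schedule: 50 min enzyme reaction at room temperature, protected from light / Measured by: endpoint fluorescence intensity from OMFP dephosphorylation / Read-out basis: % inhibition relative to no-enzyme and uninhibited control wells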
SUMO1-SIM PPI – SUMO1-SIM interaction modulation; SUMO1 binding to a labelled peptide, TR-FRET, 1 h; 0.33% of 360,000 active; P63165; inhibition, % at 20 µM; AID 602429; in the data active means inhibition above about 37%
STEP inh – blocks human striatal-enriched tyrosine phosphatase | P54829 | recombinant STEP, OMFP fluorogenic substrate, fluorescence | inhibition, % at 20 µM | 0.25% of 360,000 active | AID 588621;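 active means inhibition at 20 µM, scaled per plate between control wells, above about 37%, limit read from the data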;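 further: 0% = DMSO with enzyme and substrate and 100% = substrate only without enzyme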
Target sequence (P54829 whole entry, looked up): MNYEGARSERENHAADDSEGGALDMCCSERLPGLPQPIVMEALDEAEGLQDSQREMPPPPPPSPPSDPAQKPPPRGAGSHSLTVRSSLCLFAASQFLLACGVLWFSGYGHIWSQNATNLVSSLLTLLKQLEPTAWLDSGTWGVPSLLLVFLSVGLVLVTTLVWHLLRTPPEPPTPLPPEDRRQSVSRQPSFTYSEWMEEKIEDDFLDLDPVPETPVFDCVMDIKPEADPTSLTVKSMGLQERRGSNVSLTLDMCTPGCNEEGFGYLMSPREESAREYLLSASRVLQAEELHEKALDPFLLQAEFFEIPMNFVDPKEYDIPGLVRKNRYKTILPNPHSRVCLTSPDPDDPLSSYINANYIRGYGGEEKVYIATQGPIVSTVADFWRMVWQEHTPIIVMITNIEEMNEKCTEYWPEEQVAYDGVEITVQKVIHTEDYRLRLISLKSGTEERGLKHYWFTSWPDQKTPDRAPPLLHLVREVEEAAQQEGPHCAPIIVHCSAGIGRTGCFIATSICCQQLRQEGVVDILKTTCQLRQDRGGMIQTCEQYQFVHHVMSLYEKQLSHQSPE
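Material: STEP (striatal-enriched tyrosine phosphatase) enzyme, cell-free | Medium: 50 mM Bis-Tris pH 6.0 with 2.5 mM DTT and 0.005% Tween 20 | Read-out: Percent inhibition scaled to no-enzyme and uninhibited-enzyme controls, plate-pattern corrected | Signal: Fluorescence read at 480 nm ex / 540 nm em | Times: 20 min reaction, room temperature, in the dark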
DNMT1 inh – inhibitors of human DNMT1. P26358. DNMT1 molecular beacon, Hinp1I cleavage, fluorescence. 0.83% of 360,000 active. AID 588458. inhibition (reported as % activation of signal), % at 10 µM; in the data active means inhibition above about 50%
Beacon interf DR – shows spectral interference in the DNMT1 beacon assay. shares compounds with DNMT1 inh. molecular beacon fluorescence, spectral interference counter-screen. IC50, µM. 200 tested, under 10 active. AID 602382; call rule not given here
DNMT1 confirm – DNMT1 inhibition confirmation, single concentration; DNMT1 molecular beacon HinP1I cleavage, fluorescence; inhibition, % at 10 µM; 8% of 2,300 active; shares compounds with DNMT1 inh;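 active means average inhibition of at least 30% in the single-concentration confirmation test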
DNMT1 interf – shows spectral interference in the DNMT1 beacon assay | activation (fluorescence interference), % at 10 µM | shares compounds with DNMT1 inh | 1% of 2,300 active | DNMT1 molecular beacon spectral interference counterscreen, fluorescence 485/520;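 active means activation of at least 30% at 10 µM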;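 further: DNMT1 catalytic domain with a HinP1I cleavage step and a FAM/dabcyl DNA beacon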
Starred values were filed as active, the others as inactive; · = no result given.

SMILES | Rpn11 block | Scp1 inh | LMPTP inh | SUMO1-SIM PPI | STEP inh | DNMT1 inh | DNMT1 confirm | DNMT1 interf | others
CCN(CC)CCOc1ccc2c(c1)C(=NO)c1cc(OCCN(CC)CC)ccc1-2 | 2 | 13 | 5 | -27 | 0 | 61* | 34* | -3 | Beacon interf DR=>99
COc1ccc(CN(C)CC(=O)Nc2cccc(S(=O)(=O)N(C)c3ccccc3)c2)c(OC)c1 | 4 | -8 | -1 | 8 | 0 | -8 | · | ·
COc1ccc(CN2CCN(c3nc4ccccc4s3)CC2)cc1 | -2 | -6 | -1 | -2 | -2 | 1 | · | ·
O=C(O)c1ccc(-n2cccc2/C=N\NC(=O)c2cc3cc(Br)ccc3o2)cc1 | 18 | 80* | 23 | 84* | 14 | 102* | 75* | -3 | Beacon interf DR=>99
Cc1ccc(NC(=O)CSc2nsc(SCC(=O)Nc3ccc(C)cc3C)c2C#N)c(C)c1 | 3 | -3 | -1 | -1 | -1 | 52* | 3 | 3
CN(C)c1ccc(Cl)cc1N | -5 | 6 | 2 | 2 | -2 | 2 | · | ·
Cc1ccc(-c2nc3ccccc3s2)cc1NC(=S)NC(=O)/C=C/c1ccco1 | 1 | -8 | 0 | 13 | 6 | 54* | -2 | -5
COc1cc(C)c(COc2ncnc3ccccc23)cc1OC | -1 | 1 | 0 | -2 | -2 | 0 | · | ·
CC(=O)Cc1nsc(NC(=O)c2ccc(-c3ccc(Cl)cc3Cl)o2)n1 | -1 | -9 | 2 | -8 | -2 | -6 | · | ·
O=C(CN1C(=O)C2CC=CCC2C1=O)Nc1ccccc1N1CCCC1 (stereo unspecified) | 0 | -2 | 0 | 2 | 0 | 1 | · | ·
CCc1ccc2c(c1)c1nc(C)sc1n2CC | 5 | -4 | 3 | 36 | 5 | 51* | 3 | 3
O=C(NC(CC(=O)N1CCCC(C(F)(F)F)C1)c1ccccc1)c1ccccc1Cl (stereo unspecified) | -1 | -1 | 0 | 9 | 1 | -1 | · | ·
COc1ccc(C(=O)CC(=O)C(=O)NCCc2cccc(C)c2)cc1 | 16 | -14 | 1 | 1 | 0 | 89* | 2 | 4
COc1ccc(O)c(-c2cc(-c3ccccc3[N+](=O)[O-])[nH]n2)c1 | -1 | -2 | -1 | -5 | 0 | 86* | 3 | 6
c1ccc2c(-c3[nH]ncc3CNCCCn3ncc4ccccc43)cccc2c1 | 9 | 1 | 1 | 0 | 2 | -4 | · | ·
CN(Cc1cnn(C)c1)Cc1nc(C(c2ccccc2)c2ccccc2)no1 | -5 | -6 | 0 | 0 | 0 | -2 | · | ·
Cc1ccc(Cl)cc1NC(=O)c1cc2ccccc2cc1O | -3 | 18 | 6 | 10 | 19 | -8 | · | ·
Nc1cc2c3ccccc3ccc2c2ccccc12 | 15 | 5 | 16 | 22 | 3 | 91* | 4 | 9
O=C(/C=C/c1ccco1)NC(=S)Nc1cc(-c2nc3ccccc3s2)ccc1Cl | 25 | -2 | 5 | 25 | -2 | 98* | 2 | -4
COc1cc(/C=C(/C#N)c2nc3ccccc3[nH]2)ccc1OCC(=O)Nc1ccccc1C(C)C | 8 | 9 | -1 | -2 | -1 | -2 | · | ·
COc1ccccc1/C=C/C=N/NC(=O)c1cc(-c2ccco2)[nH]n1 | 28 | -1 | 67* | 22 | -1 | 61* | 14 | 2
Cc1ccc(-c2nc3c(c(=O)[nH]c(=O)n3Cc3ccccc3)n2C)o1 | -10 | 27 | 10 | 0 | 2 | 70* | 4 | 0
COc1cc(/C=C(/C#N)c2nc3ccccc3[nH]2)ccc1OCC(=O)Nc1ccccc1C | -6 | -8 | 3 | 1 | 0 | 52* | -1 | -1
